Screens (PubChem)
The list is not random: actives were taken first. Their share in the collection is about 3.2%.
GPR7 antag: GPR7 receptor antagonists, primary screen, cell-based, fluorescence, single concentration | Neuropeptides B/W receptor type 1 (Homo sapiens), P48145 | GPR7-expressing cells, fluorescence antagonist assay | inhibition, % at 4.4 µM | hit rate 1.1% among 290,000 | AID 1861, 2009; in the data active = inhibition above about 16%, passing the limit was not always enough;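 also: cells stimulated with the agonist NPW; 0% = agonist with vehicle and 100% = vehicle without agonist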
TRPN1 ag: zebrafish TRPN1 channel agonists, primary screen, cell-based, HEK293, calcium fluorescence; transient receptor potential cation channel N1 (TRPN1/NompC), Danio rerio; HEK293 zebrafish TRPN1-YFP, Fluo-8 calcium fluorescence; 100% = response to 87 µM carbachol; activation, % at 3 µM; hit rate 0.18% among 220,000; AID 1424, 2008;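 active = activation above its plate's cutoff, the mean activation of test wells on that plate plus 3 SD, cut at about 19% in these data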;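 also: 0% = DMSO alone and 100% = 87 µM carbachol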
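Material – zebrafish TRPN1-YFP in HEK293 cells · Doses – 3 µM single point · Schedule – dye 1 h 37 °C plus 30 min RT · Signal – Fluo-8 calcium fluorescence, excitation 470-495 nm, emission 515-575 nm · Read-out – % activation versus carbachol response · Control set – carbachol high, DMSO low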
OX1R antag-1: OX1R (HCRTR1) antagonists, primary screen, fluorescence, CHO/OX1R cells, Fluo-8 calcium, orexin A; Orexin/Hypocretin receptor type 1 (Homo sapiens), O43613; Fluo-8 calcium fluorescence; inhibition, % at 5 µM; hit rate 0.43% among 330,000;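 active = inhibition above its plate's threshold, mean inhibition of all tested compounds on the plate plus 3 SD, cut at about 37% in these data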;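 also: 0% = orexin A challenge wells and 100% = SB-334867-A antagonist wells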
OX1R antag-2: antagonists of human orexin 1 receptor (OX1R); OX1R-expressing cells, FRET antagonist read-out; inhibition, % at 6.6 µM; hit rate 1.8% among 330,000; AID 485270, 2010; in the data active = inhibition mostly above about 38%, no sharp cut-off; inactive = mostly below about 40%;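 also: 0% = agonist challenge alone and 100% = reference antagonist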
TRPML3 agonist: human TRPML3 channel agonists, primary screen, cell-based, HEK293 TRPML3-YFP, Fluo-8 calcium fluorescence, 3 µM. activation, % at 3 µM. 100% = the carbachol control signal. hit rate 0.29% among 220,000. AID 1448, 2008. Mucolipin-3 (Homo sapiens), Q8TDD5;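 active = activation above its plate's cutoff, the mean activation of the plate's test wells plus 3 SD, cut at about 12% in these data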;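 also: 0% = DMSO only wells and 100% = carbachol wells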
Target sequence (Q8TDD5 whole entry, looked up): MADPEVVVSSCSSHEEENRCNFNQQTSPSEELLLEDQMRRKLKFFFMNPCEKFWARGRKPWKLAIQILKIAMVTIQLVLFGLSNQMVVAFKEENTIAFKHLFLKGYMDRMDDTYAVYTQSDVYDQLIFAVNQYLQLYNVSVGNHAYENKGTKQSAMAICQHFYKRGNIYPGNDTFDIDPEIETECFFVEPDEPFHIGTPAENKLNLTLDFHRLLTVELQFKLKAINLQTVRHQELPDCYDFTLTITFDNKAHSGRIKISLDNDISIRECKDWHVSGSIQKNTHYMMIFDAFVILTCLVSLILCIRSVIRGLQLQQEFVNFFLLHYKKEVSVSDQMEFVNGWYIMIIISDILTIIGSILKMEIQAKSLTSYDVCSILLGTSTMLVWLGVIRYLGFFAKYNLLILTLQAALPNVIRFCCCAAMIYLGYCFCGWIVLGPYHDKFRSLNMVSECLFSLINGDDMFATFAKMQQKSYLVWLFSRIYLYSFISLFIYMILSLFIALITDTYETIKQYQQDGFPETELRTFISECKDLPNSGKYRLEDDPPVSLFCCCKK
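Test system: HEK293 cells stably carrying human TRPML3-YFP; Doses: single dose, 3 µM final nominal compound, 0.3% DMSO final; Schedule: dye loading 1 h 37 °C then 30 min ambient, 125 s read; Technique: Fluo-8 calcium fluorescence; Benchmarks: high control carbachol 87 µM, low control DMSO.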
CHO parental Ca: ATP-evoked calcium signal inhibitors, parental CHO, primary screen, counter-screen for OX1R antagonist project, cell-based, fluorescence, Fluo-8 calcium dye; parental CHO-K1, ATP-induced calcium, Fluo-8 fluorescence; inhibition, % at 5.6 µM; hit rate 0.63% among 330,000; AID 463079, 2010;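 active = inhibition above that plate's mean sample inhibition plus 3 SD, cut at about 26% in these data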;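 also: 0% = ATP-challenged DMSO wells and 100% = DMSO wells without ATP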
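Test system: untransfected parental CHO cell line; also added: ATP stimulus; dosing: 5.6 µM, single dose; signal: calcium-sensitive Fluo-8 fluorescence; measure: percent inhibition of ATP-evoked calcium rise, normalized to controls; benchmarks: low control ATP plus DMSO, high control DMSO only; replication: one well per compound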
OX1R HTRF conf: OX1R (HCRTR1) antagonists, confirmation, cell-based, HTRF. OX1R-expressing cells, HTRF antagonist assay. inhibition, % at 6.6 µM. shares compounds with OX1R antag-2. hit rate 49% among 1,800; in the data active = inhibition above about 55%;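 also: CHO cells expressing OX1R stimulated with orexin A at about EC80; 0% = agonist challenge alone and 100% = reference antagonist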
CHO-K1 HTRF cnt: signal inhibition in parental CHO-K1 cells, counter-screen for OX1R antagonist project, cell-based, HTRF; shares compounds with OX1R antag-2; HTRF counterscreen; inhibition, % at 6.6 µM; hit rate 48% among 1,800; AID 493232, 2011; in the data active = inhibition above about 17%;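 also: 0% = agonist challenge with vehicle and 100% = vehicle alone without agonist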
Starred values were filed as active, the others as inactive; nt = no result shown.

SMILES	GPR7 antag	TRPN1 ag	OX1R antag-1	OX1R antag-2	TRPML3 agonist	CHO parental Ca	OX1R HTRF conf	CHO-K1 HTRF cnt
CCC(C)NC(=O)C(Cc1ccccc1)NS(=O)(=O)c1cccc2nsnc12 (stereo unspecified)	0	0	2	153*	0	-18	55*	-4
Cc1ccc(NC(=O)CCN2C(=O)c3ccccc3C2=O)c(C)c1	-13	nt	-14	0	nt	-7	nt	nt
CCOc1ccc(-c2nnc3sc(COc4ccccc4)nn23)cc1	-3	-1	-29	9	0	-11	nt	nt
COc1ccc(C(=O)NCC(=O)N2CCN(c3ccc(F)cc3)CC2)cc1	-8	nt	-25	5	nt	-9	nt	nt
CC1CCCCC1NC(=O)c1ccc(S(=O)(=O)N2CCCC2)cc1 (stereo unspecified)	2	1	-15	11	1	-7	nt	nt
O=C(C[C@H]1C/C=C\C[C@@H](Cc2ccc(F)cc2)C(=O)OC[C@H]2CCCN2C1=O)NCCO	nt	nt	-17	8	nt	2	nt	nt
CCc1cc(CNC(=O)C2CCC(=O)N(CCc3cccc(F)c3)C2)on1 (stereo unspecified)	-3	nt	nt	nt	nt	nt	nt	nt
CCCc1c(C(=O)N/N=C/c2ccccc2C(F)(F)F)nnn1-c1nonc1N	-10	nt	-6	11	nt	-11	nt	nt
Cc1ncsc1CCOC(=O)c1ccc([N+](=O)[O-])cc1	-5	-1	-19	82*	0	-6	29	34*
O=[n+]1c2c(n([O-])c3cc(Br)ccc31)CCCC2	-9	0	-13	43	0	-11	nt	nt
CC(NS(=O)(=O)c1ccc([N+](=O)[O-])cc1)C(=O)NN (stereo unspecified)	-7	1	-14	85*	1	-6	28	48*
O=C1c2c([N+](=O)[O-])cc([N+](=O)[O-])cc2S(=O)N1Cc1ccccc1 (stereo unspecified)	-17	1	-22	105*	0	-7	40	86*
O=C(c1ccc(F)cc1)N1CCN(C(=O)c2ccc([N+](=O)[O-])cc2)CC1	0	2	-23	86*	0	-6	44	34*
COc1ccccc1NC(=O)COC(=O)c1ccc([N+](=O)[O-])s1	-16	0	-13	91*	1	-14	37	48*
CC(=O)Nc1ccc2nc3ccccc3nc2c1	-9	1	-5	134*	1	-3	110*	65*
CCOCCCNCC(=O)NCC1CCCCC1	3	2	-1	3	1	0	nt	nt
Nc1c(C(=O)c2ccc(Br)cc2)oc2ccccc12	-9	0	-4	27	0	-9	nt	nt
O=C(CSc1nnnn1-c1cccc(O)c1)NC1CC1	-3	nt	9	-2	nt	7	nt	nt
Cc1cc(C)n2[nH]c(=O)c(N=Nc3ccccc3)c2n1	6	0	-10	188*	0	-1	46	86*
COCCN(C(=S)Nc1c(C)cccc1C)C(C)c1cccs1 (stereo unspecified)	1	-3	-13	147*	-1	-5	33	5
COc1ccc(-c2nc3ccccn3c2CN2CCN(c3ccccc3F)CC2)cc1	-9	0	-34	11	1	-46	nt	nt
CC12CCC(=O)N1C(C(=O)OCc1c(Cl)cccc1Cl)CS2 (stereo unspecified)	-9	nt	-2	13	nt	-7	nt	nt
O=C(O)CN1C(=O)S/C(=C\c2cccnc2)C1=O	-3	-2	-8	8	-1	6	nt	nt
CCOCCCn1c(=NC(=O)c2cccnc2)c(C(=O)OCC)cc2c(=O)n3ccccc3nc21	-5	1	-35	111*	-1	-20	57*	59*
Nc1nnc(SCC(=O)NNC(=O)c2ccc(F)cc2)s1	nt	nt	-11	2	nt	-3	nt	nt
SMILES	GPR7 antag	TRPN1 ag	OX1R antag-1	OX1R antag-2	TRPML3 agonist	CHO parental Ca	OX1R HTRF conf	CHO-K1 HTRF cnt
CCCC(C)C(=O)Nc1nnc(CCc2ccccc2)s1 (stereo unspecified)	-10	nt	-51	12	nt	-13	nt	nt
CCOC(=O)C(=O)N=Nc1c(O)[nH]c2ccccc12	-3	0	-1	91*	1	2	46	53*
O=[n+]1c2c(n([O-])c3cc(F)c(F)cc31)CCCC2	-18	0	-15	129*	0	-11	39	77*
Cc1ccc(S(=O)(=O)N/N=C/c2cccc3nccnc23)cc1	-9	-1	-1	12	0	-6	nt	nt
Cc1ccc(/C(O)=C2/C(=O)C(=O)N(CCN3CCOCC3)C2c2ccccn2)cc1 (stereo unspecified)	3	1	-2	82*	2	15	24	33*
O=C(NCCCCC(NC(=O)c1ccc([N+](=O)[O-])cc1)C(=O)O)c1ccc([N+](=O)[O-])cc1 (stereo unspecified)	-5	0	-12	137*	1	-12	37	58*
O=[N+]([O-])c1c(NCCCO)cc(N2CCN(Cc3ccc4c(c3)OCO4)CC2)c2nonc12	-1	1	-25	33	1	-13	nt	nt
O=C(O)CCCCCNc1ccc2nsnc2c1[N+](=O)[O-]	2	1	0	117*	1	-1	74*	112*
COc1cc2c(cc1OC)-c1c(OC)c(OC)cc3ccnc(c13)C2=O	-15	0	-11	80*	0	-7	47	26*
CC(=O)Nc1ccc2c(c1)C(=O)c1ccccc1C2=O	-3	0	-6	102*	0	0	70*	39*
CC(OC(=O)Cn1cc(C(F)(F)F)ccc1=O)C(=O)N(C)c1ccccc1 (stereo unspecified)	nt	nt	-22	10	nt	-6	nt	nt
Cc1ccc2nc3c(cc(C(=O)NCCc4ccccc4)c(=N)n3CCN3CCOCC3)c(=O)n2c1	6	nt	-9	97*	nt	-20	64*	69*
COc1ccc(NC(=O)CCC(=O)N/N=C/c2ccc([N+](=O)[O-])s2)cc1	0	-1	-5	81*	1	-3	47	45*
